KCNQ1 block – human KCNQ1 channel inhibition | B-score at 10 µM | CHO-K1 KCNQ1, FluxOR thallium flux fluorescence; active compounds read high | P51787 | AID 2642 | 1.3% of 310,000 active;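 active = compounds whose thallium flux B-score, printed positive for inhibition, exceeds three library SD while starting fluorescence stays within three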;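 note: channel opened by potassium depolarization with thallium stimulus after 20 min compound exposure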
Target sequence (P51787 whole entry, looked up): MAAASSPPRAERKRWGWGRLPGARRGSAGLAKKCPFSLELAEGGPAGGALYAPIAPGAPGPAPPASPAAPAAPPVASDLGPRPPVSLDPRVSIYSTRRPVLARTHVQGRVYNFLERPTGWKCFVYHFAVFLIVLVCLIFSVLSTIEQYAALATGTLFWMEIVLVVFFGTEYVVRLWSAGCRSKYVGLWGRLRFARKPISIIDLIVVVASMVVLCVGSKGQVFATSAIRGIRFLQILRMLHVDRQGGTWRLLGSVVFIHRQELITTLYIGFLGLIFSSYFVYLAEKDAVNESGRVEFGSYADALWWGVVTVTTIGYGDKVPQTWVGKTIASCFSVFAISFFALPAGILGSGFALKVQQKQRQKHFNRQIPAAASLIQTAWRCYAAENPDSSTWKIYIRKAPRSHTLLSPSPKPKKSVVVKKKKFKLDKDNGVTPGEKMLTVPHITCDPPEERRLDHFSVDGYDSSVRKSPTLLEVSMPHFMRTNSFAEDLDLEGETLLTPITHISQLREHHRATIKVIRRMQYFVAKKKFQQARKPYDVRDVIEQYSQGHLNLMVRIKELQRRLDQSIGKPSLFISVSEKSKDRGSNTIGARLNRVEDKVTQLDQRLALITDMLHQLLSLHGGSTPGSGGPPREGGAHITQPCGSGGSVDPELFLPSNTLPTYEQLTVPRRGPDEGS
KCNQ1 pot – potentiators or activators of human KCNQ1 potassium channel | P51787 | CHO-K1 KCNQ1, thallium flux FluxOR fluorescence; active compounds read high | B-score at 10 µM | 0.35% of 310,000 active;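 active = fluorescence ratio B-score, a plate-corrected score, at least three library SD, with initial intensity B-score within 5 SD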
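assay system = CHO-K1 cells stably expressing KCNQ1 | medium = assay buffer, equal DMSO in all wells | timing = 37 °C overnight plating, 90-min dark dye load, 20-min compound pretreatment | measured by = kinetic FluxOR thallium fluorescence, 10-s 1-Hz baseline, 110-s post-stimulus read | measure = fluorescence change relative to baseline, converted to B score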
KCNK9 inh – inhibitors of human KCNK9 two-pore domain potassium channel; HEK293 KCNK9, FluxOR thallium flux fluorescence; active compounds read low; B-score at 10 µM; 1.2% of 310,000 active;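 active = ratio B-score over 3 SD below the library mean, with starting fluorescence within 5 SD of its mean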;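 note: negative B-score means less thallium flux so channel inhibition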
hERG rescue – compounds protecting human hERG from proarrhythmic drug block | Q12809 | CHO-hERG, FluxOR thallium flux, dofetilide IC70 present | activation (rescue from dofetilide block), less the hit threshold, % at 10 µM | 0.51% of 310,000 active | AID 1511;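 active = activation above the mean of controls blocked by dofetilide plus 5 SD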;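 note: thallium influx through hERG after potassium depolarization seen as dye fluorescence rise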
KCNK3 block – human KCNK3 channel inhibition, primary screen; O14649; CHO-KCNK3 thallium flux, FluxOR fluorescence; active compounds read low; B-score at 10 µM; 0.84% of 340,000 active;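 active = B-score under library mean minus 4 SD, starting fluorescence ratio at most library mean plus 5 SD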;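 note: more negative B-score means stronger inhibition of thallium flux through KCNK3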
PHOSPHO1 inh – PHOSPHO1 (human) inhibition; inhibition, % at 13.3 µM; AID 1565; 1.1% of 290,000 active; Q8TCT1; recombinant PHOSPHO1, absorbance phosphatase assay; in the data active = inhibition above about 60%
KCNK9 inh conf – human KCNK9 inhibitor confirmation | shares compounds with KCNK9 inh | HEK293 KCNK9 cells, FluxOR thallium flux fluorescence | inhibition, % at 10 µM | 43% of 4,900 active;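 active = thallium signal inhibited by more than 5 SD of the compound-free buffer control wells, on both duplicate plates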
Kir21 sel – tests whether KCNK9 modulators also affect mouse Kir2.1. 4% of 4,900 active. Kir2.1 cells, FluxOR thallium flux fluorescence. AID 492993. shares compounds with KCNK9 inh. inhibition, % at 10 µM;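 active = thallium signal drop more than 5 SD beyond the mean of the no-compound control wells, seen in both duplicate plates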;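 note: signal is fluorescence rise after thallium addition divided by baseline fluorescence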
KCNK9 uninduced – non-induced cell nonspecific activity of KCNK9 modulators; non-induced KCNK9-HEK293, FluxOR thallium flux; 40% of 4,900 active; inhibition, % at 10 µM; shares compounds with KCNK9 inh;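 active = thallium signal drop beyond 5 SD of the untreated control mean, on both duplicate plates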
Each line names hits and unclear results; the compound was inactive in the other large screens (follow-up assays come after a bar, where shown). Rows were chosen to be rich in hits. Some 4% of all compounds tested hit in one or more screens of this group.

COc1ccc2c(c1)CCC/C2=N/OC(=O)c1ccccc1OC	KCNK9 inh -12 | KCNK9 inh conf 62% | Kir21 sel inactive | KCNK9 uninduced inactive
Cc1cc(C)cc(NC(=O)Nc2ccc(-n3ccc(C(F)(F)F)n3)cc2)c1	none
O=C(NC(c1ccccc1)c1c(O)ccc2ccccc12)c1ccccc1Cl (configuration not stated)	KCNK9 inh -10.1, KCNK3 block -9.42 | KCNK9 inh conf inactive | Kir21 sel inactive | KCNK9 uninduced 44.0%
Cc1ccc(CSCC(=O)Nc2ccccc2F)cc1	none | KCNK9 inh conf inactive | Kir21 sel inactive | KCNK9 uninduced inactive
COc1cc2c(cc1OC)C(c1ccc(-c3ccc(Cl)cc3Cl)o1)=NCC2	none
CCn1c(SCC(=O)NC(C)C)nnc1-c1cccs1	none
Cc1ccc(C)c(N2CCN(C(=O)CCS(=O)(=O)c3ccc4c(c3)oc(=O)n4C)CC2)c1	none | KCNK9 inh conf inactive | Kir21 sel inactive | KCNK9 uninduced inactive
O=C(NNC(=S)NC(=O)c1ccc(F)cc1)c1cccnc1	none
CCOC(=O)[C@@H]1[C@H]2COc3ccccc3[C@@H]2N2C(=O)N(c3cccc(Cl)c3)C(=O)[C@@]12C	KCNK9 inh -12.3 | KCNK9 inh conf 56.5% | Kir21 sel inactive | KCNK9 uninduced 35.0%
Cc1ccc(Cl)cc1N1CCN(CC(=O)NC2CCCc3ccccc32)CC1 (configuration not stated)	none | KCNK9 inh conf inactive | Kir21 sel inactive | KCNK9 uninduced inactive
Cc1ccc2sc(N(CCN(C)C)C(=O)c3ccc4ccccc4c3)nc2c1C	none | KCNK9 inh conf inactive | Kir21 sel inactive | KCNK9 uninduced inactive
Cc1ccc2[nH]cc(/C=C/c3cc[n+](C)cc3)c2c1	none
Cc1nc(Nc2ccc(Cl)cc2Cl)sc1C(=O)Nc1ccccc1	none | KCNK9 inh conf inactive | Kir21 sel inactive | KCNK9 uninduced inactive
Cc1cccc(OCCCn2c(=O)sc3ccccc32)c1	none
COc1ccc(C(=O)NC(CC(=O)O)c2cc([N+](=O)[O-])ccc2Cl)cc1 (configuration not stated)	none
Cc1ccc(Cc2nnc3n(-c4ccccc4)nc(C(=O)c4ccccc4)n3c2=O)cc1	none | KCNK9 inh conf inactive | Kir21 sel inactive | KCNK9 uninduced inactive
CCOC(=O)c1cnc2ccc(OC)cc2c1NCc1ccccc1	none | KCNK9 inh conf inactive | Kir21 sel inactive | KCNK9 uninduced inactive
Cc1ccc(Sc2nnc(Cc3ccccc3)c3ccccc23)cc1	KCNK9 inh -13 | KCNK9 inh conf 70% | Kir21 sel inactive | KCNK9 uninduced 42%
COCc1ccc(C(=O)N2CCCC(C(=O)c3ccc(Cl)cc3C)C2)o1 (configuration not stated)	none | KCNK9 inh conf inactive | Kir21 sel inactive | KCNK9 uninduced inactive
Brc1cccc(OCCN2CCc3ccccc3C2)c1	none | KCNK9 inh conf inactive | Kir21 sel inactive | KCNK9 uninduced inactive
Cc1nn(-c2ccccc2)c(N2CCCC2)c1/C=N/NC(=S)Nc1cc(C(F)(F)F)ccc1Cl	none
Cc1ccc(C)c(N2CCN(CC3CCCCC3)CC2)c1	none | KCNK9 inh conf inactive | Kir21 sel inactive | KCNK9 uninduced inactive
COc1ccc(Nc2nc(Nc3ccc(OC)cc3)nc(-n3[nH]c(=O)c(C)c3C)n2)cc1	none
Cc1nn(CC(C)C)c(Cl)c1C(=O)N(C)CC(=O)Nc1c(Cl)cccc1Cl	none
O=C(CNC1CCCCC1)Nc1ccc(S(=O)(=O)N2CCCCC2)cc1	none
O=C(Nc1csc(Cl)c1)c1ccccc1	none (no result: PHOSPHO1 inh)
COc1ccc(C)cc1NC(=O)C12CCC(C)(C(=O)O1)C2(C)C (configuration not stated)	none
COc1ccc(NC(=O)CCOc2ccc(C)cc2)cc1S(=O)(=O)N1CCOCC1	none (no result: KCNQ1 block, KCNQ1 pot, KCNK9 inh, hERG rescue, PHOSPHO1 inh)
CN(C)c1ccc(NC(=O)COC(=O)c2cc(Cl)ccc2[N+](=O)[O-])cc1	none
CCOC(=O)C(CSCC(=O)c1ccc(Br)cc1)NC(=O)OC(C)(C)C (configuration not stated)	none (no result: KCNK3 block)
Cc1cc(C(=O)N2CCCC(C(=O)c3ccc(Cl)cc3C)C2)no1 (configuration not stated)	none
CC#CC(=O)N1CCCC(C(=O)c2ccc(SC)cc2)C1 (configuration not stated)	none (no result: PHOSPHO1 inh)
COC(=O)c1sccc1NC(=O)Nc1cc(C)ccc1C	none
O=C(/C=C/c1ccc(-c2ccccc2[N+](=O)[O-])o1)c1ccccc1	KCNK9 inh -8.5 | KCNK9 inh conf 40% | Kir21 sel inactive | KCNK9 uninduced 28%
CCN(C(=O)CSc1nc2cc(C(F)(F)F)ccc2n1Cc1ccccc1)C1CCS(=O)(=O)C1 (configuration not stated)	KCNK9 inh -10 | KCNK9 inh conf 61% | Kir21 sel inactive | KCNK9 uninduced 52%
CC1CCN(S(=O)(=O)c2c[nH]c(=O)[nH]c2=O)CC1	none (no result: PHOSPHO1 inh)
O=C(Nc1nnc(-c2ccc3c(c2)CCCC3)o1)c1ccccc1	KCNQ1 pot 33 | KCNK9 inh conf inactive | Kir21 sel inactive | KCNK9 uninduced inactive
CCOC(=O)c1nc(Nc2cc(Cl)ccc2OC)c2ccccc2n1	KCNK9 inh -13 (no result: PHOSPHO1 inh) | KCNK9 inh conf 46% | Kir21 sel inactive | KCNK9 uninduced inactive
CCCCOc1ccc(/C=N/NC(=O)c2csc(C)c2C)cc1	none | KCNK9 inh conf inactive | Kir21 sel inactive | KCNK9 uninduced inactive
COCc1cc(=O)n2[nH]cc(-c3ccccc3)c2n1	none
CC[C@H](C)[C@H]1CNC(=S)N1CC1CCN(CCC23CC4CC(CC(C4)C2)C3)CC1	none (no result: KCNQ1 block, KCNQ1 pot, KCNK9 inh, hERG rescue, PHOSPHO1 inh)
CC(C)NC(=S)NC(=O)c1ccc(Cl)cc1Cl	none
COc1cc2cc(CCOC(=O)CCCC(=O)O)oc(=O)c2cc1OC	none (no result: KCNQ1 block, KCNQ1 pot, KCNK9 inh, hERG rescue, PHOSPHO1 inh)
COc1ccc(C(=O)C2CCCN(C(=O)c3cccnc3OC)C2)c(C)c1 (configuration not stated)	none | KCNK9 inh conf inactive | Kir21 sel inactive | KCNK9 uninduced inactive
